Assay results published in ChEMBL document CHEMBL1268956, “3-Urea-1-(phenylmethyl)-pyridones as novel, potent, and selective EP3 receptor antagonists” (Bioorg Med Chem Lett, 2010).

Legend:
[1] = target: T1, Prostaglandin E2 receptor EP1 subtype (Homo sapiens, UniProt P34995); assay: Displacement of radioligand from human EP1 receptor
T1 sequence (P34995 whole entry): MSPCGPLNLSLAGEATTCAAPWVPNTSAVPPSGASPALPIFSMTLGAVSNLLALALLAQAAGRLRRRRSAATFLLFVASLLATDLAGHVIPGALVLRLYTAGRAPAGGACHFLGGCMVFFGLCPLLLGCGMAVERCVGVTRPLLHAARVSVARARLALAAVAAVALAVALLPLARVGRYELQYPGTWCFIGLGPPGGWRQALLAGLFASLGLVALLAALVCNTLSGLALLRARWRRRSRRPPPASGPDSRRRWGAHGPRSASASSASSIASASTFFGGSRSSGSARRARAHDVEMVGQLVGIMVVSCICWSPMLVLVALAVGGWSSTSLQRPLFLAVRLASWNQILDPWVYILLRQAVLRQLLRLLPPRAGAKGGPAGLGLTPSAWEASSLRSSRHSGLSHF

[2] = target: Prostaglandin E2 receptor EP2 subtype (Homo sapiens, UniProt P43116); assay: Displacement of radioligand from human EP2 receptor
[3] = target: Prostaglandin E2 receptor EP4 subtype (Homo sapiens, UniProt P35408); assay: Displacement of radioligand from human EP4 receptor
[4] = target: Prostaglandin F2-alpha receptor (Homo sapiens, UniProt P43088); assay: Displacement of radioligand from human FP receptor
Thromboxane A2 receptor = target: T2, Thromboxane A2 receptor (Homo sapiens, UniProt P21731); assay: Displacement of radioligand from human TP receptor
T2 sequence (P21731 whole entry): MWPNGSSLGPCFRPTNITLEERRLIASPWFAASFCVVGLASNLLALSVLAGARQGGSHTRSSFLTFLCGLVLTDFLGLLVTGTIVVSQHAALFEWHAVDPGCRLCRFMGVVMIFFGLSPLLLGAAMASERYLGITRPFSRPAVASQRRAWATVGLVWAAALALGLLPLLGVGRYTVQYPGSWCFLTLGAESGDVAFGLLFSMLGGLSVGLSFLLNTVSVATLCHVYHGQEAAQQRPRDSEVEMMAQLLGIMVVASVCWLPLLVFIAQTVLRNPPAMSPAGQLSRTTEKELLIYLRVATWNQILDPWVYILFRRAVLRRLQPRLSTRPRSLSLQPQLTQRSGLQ

[5] = target: T3, Prostaglandin E2 receptor EP3 subtype (Rattus norvegicus, UniProt P34980); assay: Inhibition of rat EP3 receptor
T3 sequence (P34980 whole entry): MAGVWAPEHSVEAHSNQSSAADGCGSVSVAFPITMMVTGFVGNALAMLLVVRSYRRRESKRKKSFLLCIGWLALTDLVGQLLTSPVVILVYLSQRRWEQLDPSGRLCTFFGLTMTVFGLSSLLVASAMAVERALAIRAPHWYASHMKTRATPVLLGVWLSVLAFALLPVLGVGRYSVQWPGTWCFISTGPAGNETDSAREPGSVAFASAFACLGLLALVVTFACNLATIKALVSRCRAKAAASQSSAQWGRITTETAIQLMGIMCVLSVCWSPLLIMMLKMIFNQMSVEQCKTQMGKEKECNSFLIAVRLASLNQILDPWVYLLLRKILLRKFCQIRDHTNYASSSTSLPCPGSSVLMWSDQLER

[6] = target: T4, Prostaglandin E2 receptor EP3 subtype (Homo sapiens, UniProt P43115); assay: Antagonist activity at human EP3 receptor expressed in human U2OS cells assessed as inhibition of PGE2-induced intracellular calcium mobilization by FLIPR assay; assay type: functional, cell-based
T4 sequence (P43115 whole entry): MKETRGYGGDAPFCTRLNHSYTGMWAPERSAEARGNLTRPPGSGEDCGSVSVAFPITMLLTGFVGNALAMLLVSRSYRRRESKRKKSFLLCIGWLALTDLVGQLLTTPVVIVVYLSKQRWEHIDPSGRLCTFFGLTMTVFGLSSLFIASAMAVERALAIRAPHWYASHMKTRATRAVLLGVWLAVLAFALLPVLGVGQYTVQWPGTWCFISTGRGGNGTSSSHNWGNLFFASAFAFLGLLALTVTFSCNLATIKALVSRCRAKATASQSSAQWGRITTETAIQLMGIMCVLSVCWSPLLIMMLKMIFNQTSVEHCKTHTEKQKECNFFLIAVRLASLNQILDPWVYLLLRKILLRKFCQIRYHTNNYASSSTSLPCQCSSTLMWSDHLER

[7] = target: Prostaglandin G/H synthase 1 (Homo sapiens, UniProt P23219); assay: Inhibition of human COX1 in human whole blood by ELISA; assay type: tissue-based
How it was run: (§1)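 Human whole blood; COX1 and COX2 inhibition read out in ELISA format.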

[8] = target: T5, Prostaglandin G/H synthase 2 (Homo sapiens, UniProt P35354); assay: Inhibition of human COX2 in human whole blood by ELISA; assay type: tissue-based; how it was run: as §1
T5 sequence (P35354 whole entry): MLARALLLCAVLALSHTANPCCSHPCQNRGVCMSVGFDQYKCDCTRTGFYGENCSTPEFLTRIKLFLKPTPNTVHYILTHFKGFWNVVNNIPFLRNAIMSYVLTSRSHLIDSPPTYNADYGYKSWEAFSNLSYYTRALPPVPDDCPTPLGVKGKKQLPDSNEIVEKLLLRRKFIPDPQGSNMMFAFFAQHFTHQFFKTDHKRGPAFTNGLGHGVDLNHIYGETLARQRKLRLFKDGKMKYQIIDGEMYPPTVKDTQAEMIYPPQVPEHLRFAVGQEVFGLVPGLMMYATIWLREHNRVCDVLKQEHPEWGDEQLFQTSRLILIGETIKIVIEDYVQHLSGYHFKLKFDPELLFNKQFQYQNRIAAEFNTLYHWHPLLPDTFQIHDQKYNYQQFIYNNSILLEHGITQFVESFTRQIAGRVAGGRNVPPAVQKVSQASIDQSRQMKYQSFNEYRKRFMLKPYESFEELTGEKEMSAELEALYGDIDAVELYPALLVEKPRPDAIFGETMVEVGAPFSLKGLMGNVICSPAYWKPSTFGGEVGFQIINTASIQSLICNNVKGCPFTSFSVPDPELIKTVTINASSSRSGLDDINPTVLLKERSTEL

Cytochrome P450 1A2 = target: T6, Cytochrome P450 1A2 (Homo sapiens, UniProt P05177); assay: Inhibition of CYP1A2; assay type: ADME
T6 sequence (P05177 whole entry): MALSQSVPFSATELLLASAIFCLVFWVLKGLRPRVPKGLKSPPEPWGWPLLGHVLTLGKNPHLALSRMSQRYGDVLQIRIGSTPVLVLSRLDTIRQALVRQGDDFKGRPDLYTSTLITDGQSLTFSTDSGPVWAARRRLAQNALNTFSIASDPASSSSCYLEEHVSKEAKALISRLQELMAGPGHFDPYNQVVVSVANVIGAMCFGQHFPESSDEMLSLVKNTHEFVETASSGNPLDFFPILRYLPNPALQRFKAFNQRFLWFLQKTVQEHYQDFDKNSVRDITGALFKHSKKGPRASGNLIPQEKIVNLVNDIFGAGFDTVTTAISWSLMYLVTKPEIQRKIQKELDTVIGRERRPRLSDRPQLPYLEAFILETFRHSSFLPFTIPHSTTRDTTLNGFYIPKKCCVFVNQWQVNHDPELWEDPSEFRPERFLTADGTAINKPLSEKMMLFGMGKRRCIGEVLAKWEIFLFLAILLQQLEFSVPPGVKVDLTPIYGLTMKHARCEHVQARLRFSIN

[9] = target: Prostaglandin D2 receptor (Homo sapiens) (UniProt Q13258); assay: Displacement of radioligand from human DP receptor
Prostaglandin D2 receptor (Homo sapiens), sequence (Q13258 whole entry, looked up): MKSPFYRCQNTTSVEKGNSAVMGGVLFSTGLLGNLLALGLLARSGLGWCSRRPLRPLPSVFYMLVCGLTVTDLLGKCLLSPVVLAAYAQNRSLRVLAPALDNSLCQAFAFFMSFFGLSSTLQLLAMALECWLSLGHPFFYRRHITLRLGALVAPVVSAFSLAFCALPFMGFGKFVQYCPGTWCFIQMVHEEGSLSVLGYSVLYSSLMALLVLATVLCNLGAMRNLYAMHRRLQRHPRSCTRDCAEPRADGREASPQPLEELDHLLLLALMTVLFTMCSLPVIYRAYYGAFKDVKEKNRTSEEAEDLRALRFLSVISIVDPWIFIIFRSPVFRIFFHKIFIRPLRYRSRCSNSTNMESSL

Prostaglandin F2-alpha receptor, sequence (P43088 whole entry): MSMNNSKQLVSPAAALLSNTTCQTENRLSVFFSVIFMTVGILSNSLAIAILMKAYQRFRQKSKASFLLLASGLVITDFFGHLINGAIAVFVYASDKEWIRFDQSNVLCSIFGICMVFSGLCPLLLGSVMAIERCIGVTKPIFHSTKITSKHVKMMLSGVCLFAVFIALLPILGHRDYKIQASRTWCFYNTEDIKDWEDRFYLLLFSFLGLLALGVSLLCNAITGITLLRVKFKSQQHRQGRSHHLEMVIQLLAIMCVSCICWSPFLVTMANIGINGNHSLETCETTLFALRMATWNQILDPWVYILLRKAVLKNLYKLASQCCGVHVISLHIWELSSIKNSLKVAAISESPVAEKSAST
Prostaglandin G/H synthase 1, sequence (P23219 whole entry): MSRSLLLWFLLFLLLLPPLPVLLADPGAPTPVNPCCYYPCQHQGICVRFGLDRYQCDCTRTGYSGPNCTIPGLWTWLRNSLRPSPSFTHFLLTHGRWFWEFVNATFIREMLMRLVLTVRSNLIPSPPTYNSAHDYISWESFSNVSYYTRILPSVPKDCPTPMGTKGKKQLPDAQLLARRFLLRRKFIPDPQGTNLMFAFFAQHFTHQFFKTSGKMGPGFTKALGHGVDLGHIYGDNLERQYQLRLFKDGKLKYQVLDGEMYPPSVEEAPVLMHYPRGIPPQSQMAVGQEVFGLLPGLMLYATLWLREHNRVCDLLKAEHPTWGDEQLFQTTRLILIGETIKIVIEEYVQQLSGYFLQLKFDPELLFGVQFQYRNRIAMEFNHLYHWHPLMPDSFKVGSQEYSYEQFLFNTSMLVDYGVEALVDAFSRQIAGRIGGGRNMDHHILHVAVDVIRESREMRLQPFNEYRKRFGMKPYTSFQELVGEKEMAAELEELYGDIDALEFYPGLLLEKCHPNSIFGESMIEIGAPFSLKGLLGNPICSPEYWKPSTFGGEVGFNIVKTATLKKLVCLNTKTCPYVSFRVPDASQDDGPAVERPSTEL
Prostaglandin E2 receptor EP4 subtype, sequence (P35408 whole entry): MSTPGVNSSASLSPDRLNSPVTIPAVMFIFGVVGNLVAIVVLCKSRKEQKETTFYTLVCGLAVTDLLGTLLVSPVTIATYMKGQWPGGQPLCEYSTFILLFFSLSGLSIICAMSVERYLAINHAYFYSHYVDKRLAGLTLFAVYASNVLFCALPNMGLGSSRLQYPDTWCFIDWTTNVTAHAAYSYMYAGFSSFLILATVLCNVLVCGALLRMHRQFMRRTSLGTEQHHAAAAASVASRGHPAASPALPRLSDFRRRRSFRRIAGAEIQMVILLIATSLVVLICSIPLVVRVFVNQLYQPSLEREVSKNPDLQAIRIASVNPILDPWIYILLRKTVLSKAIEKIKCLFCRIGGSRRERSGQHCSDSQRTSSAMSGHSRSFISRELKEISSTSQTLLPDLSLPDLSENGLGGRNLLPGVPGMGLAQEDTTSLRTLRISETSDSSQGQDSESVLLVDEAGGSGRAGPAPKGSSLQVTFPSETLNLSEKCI
Prostaglandin E2 receptor EP2 subtype, sequence (P43116 whole entry): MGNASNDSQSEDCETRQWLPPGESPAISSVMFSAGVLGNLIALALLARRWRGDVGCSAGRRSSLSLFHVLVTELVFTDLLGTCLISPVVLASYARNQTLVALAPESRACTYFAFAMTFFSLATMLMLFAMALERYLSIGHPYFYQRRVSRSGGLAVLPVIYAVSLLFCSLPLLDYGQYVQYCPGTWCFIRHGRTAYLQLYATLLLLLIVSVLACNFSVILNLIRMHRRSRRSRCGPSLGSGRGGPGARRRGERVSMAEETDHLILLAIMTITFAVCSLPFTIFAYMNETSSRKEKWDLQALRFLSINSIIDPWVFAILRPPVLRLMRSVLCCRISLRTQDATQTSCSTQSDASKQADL

Ki [1]: > 10 µM
Ki [2]: > 10 µM
Ki [3]: > 10 µM
Ki [4]: > 10 µM
Ki (Thromboxane A2 receptor): > 10 µM
Ki [5]: 0.158 µM
Ki [6]: 0.0501 µM
Ki [7]: > 100 µM
Ki [8]: > 100 µM
Ki (Cytochrome P450 1A2): 2 µM
pKi [9]: < 5
Compound: CCc1cccc(NC(=O)Nc2cccn(Cc3ccccc3Cl)c2=O)c1
